Assays:
HEK-293T = assay: Incucyte cell viability with HEK293T; type: toxicity, cell-based; conditions: human, 10 µM, compound concentration 10 uM; further: filed as whole numbers so only -1 and 0 and 1 occur
U2OS = assay: Multiplex assay against U2OS; type: toxicity, cell-based; conditions: human
How it was run: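 Per cents of healthy-nucleus cells form the tubulin, mitochondrial-mass and membrane-permeability phenotype values. Live cells were stained at seeding with Hoechst33342, BioTracker Green Microtubule Cytoskeleton Dye, MitoTracker Red and Annexin V Alexa Fluor 680. After compound addition they were imaged on a CQ1 microscope at 37°C and 5% CO2, and CellPathfinder machine-learning gating split them into Hoechst high-intensity objects or normal cells, normal cells into healthy, pyknosed or fragmented nuclei, and pyknosed cells into mitotic or apoptotic.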

[1] = 12 h, 1 µM, compound concentration 1 uM, replicate 1
[2] = 12 h, 1 µM, compound concentration 1 uM, replicate 2
[3] = 12 h, 10 µM, compound concentration 10 uM, replicate 1
[4] = 12 h, 10 µM, compound concentration 10 uM, replicate 2
[5] = 24 h, 1 µM, compound concentration 1 uM, replicate 1
[6] = 24 h, 1 µM, compound concentration 1 uM, replicate 2
[7] = 24 h, 10 µM, compound concentration 10 uM, replicate 1
[8] = 24 h, 10 µM, compound concentration 10 uM, replicate 2
[9] = 48 h, 1 µM, compound concentration 1 uM, replicate 1
[10] = 48 h, 1 µM, compound concentration 1 uM, replicate 2
[11] = 48 h, 10 µM, compound concentration 10 uM, replicate 1
[12] = 48 h, 10 µM, compound concentration 10 uM, replicate 2

## CN1C(=O)[C@@H](NC(=O)c2cc3ccccc3[nH]2)N=C(c2ccccc2)c2ccccc21 [DEVAZEPIDE]
HEK-293T; 0 h, replicate number 1, timepoint 0 hours
  Growth Rate: 0
HEK-293T; 6 h, replicate number 2, timepoint 6 hours
  Growth Rate: 1
HEK-293T; 12 h, replicate number 1, timepoint 12 hours
  Growth Rate: 1
HEK-293T; 12 h, replicate number 2, timepoint 12 hours
  Growth Rate: 0
HEK-293T; 18 h, replicate number 1, timepoint 18 hours
  Growth Rate: 0
HEK-293T; 24 h, replicate number 1, timepoint 24 hours
  Growth Rate: 0
U2OS; [1]
  Population Fragmented Nuclei (%): 12%
  Population Healthy Nuclei (%): 76%
  Population Hoechst High Intensity Objects (%): 7%
  Population Membrane Permeable-Phenotype (%): 3%
  Population Mitochondria Different-Phenotype (%): 17%
  Population Normal (%): 92%
  Population Pyknosed Nuclei (%): 11%
  Population Tubulin-Different-Phenotype (%): 21%
  Total Cell Count: 144
U2OS; [2]
  Population Apoptotic (%): 33%
  Population Fragmented Nuclei (%): 4%
  Population Healthy Nuclei (%): 85%
  Population Hoechst High Intensity Objects (%): 5%
  Population Membrane Permeable-Phenotype (%): 9%
  Population Mitochondria Different-Phenotype (%): 23%
  Population Mitotic Cells (%): 66%
  Population Normal (%): 94%
  Population Pyknosed Nuclei (%): 9%
  Population Tubulin-Different-Phenotype (%): 10%
  Total Cell Count: 68
U2OS; [3]
  Population Apoptotic (%): 52%
  Population Fragmented Nuclei (%): 11%
  Population Healthy Nuclei (%): 72%
  Population Hoechst High Intensity Objects (%): 6%
  Population Membrane Permeable-Phenotype (%): 21%
  Population Mitochondria Different-Phenotype (%): 45%
  Population Mitotic Cells (%): 47%
  Population Normal (%): 93%
  Population Pyknosed Nuclei (%): 15%
  Population Tubulin-Different-Phenotype (%): 70%
  Total Cell Count: 117
U2OS; [4]
  Population Apoptotic (%): 33%
  Population Fragmented Nuclei (%): 20%
  Population Healthy Nuclei (%): 75%
  Population Hoechst High Intensity Objects (%): 7%
  Population Membrane Permeable-Phenotype (%): 37%
  Population Mitochondria Different-Phenotype (%): 48%
  Population Mitotic Cells (%): 66%
  Population Normal (%): 92%
  Population Pyknosed Nuclei (%): 5%
  Population Tubulin-Different-Phenotype (%): 66%
  Total Cell Count: 65
U2OS; [5]
  Population Apoptotic (%): 31%
  Population Fragmented Nuclei (%): 10%
  Population Healthy Nuclei (%): 76%
  Population Hoechst High Intensity Objects (%): 5%
  Population Membrane Permeable-Phenotype (%): 1%
  Population Mitochondria Different-Phenotype (%): 14%
  Population Mitotic Cells (%): 68%
  Population Normal (%): 94%
  Population Pyknosed Nuclei (%): 13%
  Population Tubulin-Different-Phenotype (%): 12%
  Total Cell Count: 173
U2OS; [6]
  Population Apoptotic (%): 37%
  Population Fragmented Nuclei (%): 7%
  Population Healthy Nuclei (%): 82%
  Population Hoechst High Intensity Objects (%): 1%
  Population Membrane Permeable-Phenotype (%): 3%
  Population Mitochondria Different-Phenotype (%): 10%
  Population Mitotic Cells (%): 62%
  Population Normal (%): 98%
  Population Pyknosed Nuclei (%): 10%
  Population Tubulin-Different-Phenotype (%): 6%
  Total Cell Count: 79
U2OS; [7]
  Population Apoptotic (%): 87%
  Population Fragmented Nuclei (%): 22%
  Population Healthy Nuclei (%): 49%
  Population Hoechst High Intensity Objects (%): 6%
  Population Membrane Permeable-Phenotype (%): 29%
  Population Mitochondria Different-Phenotype (%): 29%
  Population Mitotic Cells (%): 12%
  Population Normal (%): 93%
  Population Pyknosed Nuclei (%): 27%
  Population Tubulin-Different-Phenotype (%): 47%
  Total Cell Count: 123
U2OS; [8]
  Population Apoptotic (%): 92%
  Population Fragmented Nuclei (%): 28%
  Population Hoechst High Intensity Objects (%): 7%
  Population Membrane Permeable-Phenotype (%): 19%
  Population Mitochondria Different-Phenotype (%): 45%
  Population Mitotic Cells (%): 7%
  Population Normal (%): 92%
  Population Pyknosed Nuclei (%): 22%
  Population Tubulin-Different-Phenotype (%): 51%
  Total Cell Count: 68
U2OS; [9]
  Population Apoptotic (%): 33%
  Population Fragmented Nuclei (%): 9%
  Population Healthy Nuclei (%): 82%
  Population Hoechst High Intensity Objects (%): 3%
  Population Membrane Permeable-Phenotype (%): 4%
  Population Mitochondria Different-Phenotype (%): 14%
  Population Mitotic Cells (%): 66%
  Population Normal (%): 96%
  Population Pyknosed Nuclei (%): 8%
  Population Tubulin-Different-Phenotype (%): 8%
  Total Cell Count: 231
U2OS; [10]
  Population Apoptotic (%): 50%
  Population Fragmented Nuclei (%): 8%
  Population Healthy Nuclei (%): 78%
  Population Hoechst High Intensity Objects (%): 1%
  Population Membrane Permeable-Phenotype (%): 5%
  Population Mitochondria Different-Phenotype (%): 18%
  Population Mitotic Cells (%): 50%
  Population Normal (%): 98%
  Population Pyknosed Nuclei (%): 12%
  Population Tubulin-Different-Phenotype (%): 16%
  Total Cell Count: 96
U2OS; [11]
  Population Apoptotic (%): 89%
  Population Fragmented Nuclei (%): 21%
  Population Healthy Nuclei (%): 37%
  Population Hoechst High Intensity Objects (%): 5%
  Population Membrane Permeable-Phenotype (%): 31%
  Population Mitochondria Different-Phenotype (%): 38%
  Population Mitotic Cells (%): 10%
  Population Normal (%): 94%
  Population Pyknosed Nuclei (%): 41%
  Population Tubulin-Different-Phenotype (%): 45%
  Total Cell Count: 124
U2OS; [12]
  Population Apoptotic (%): 92%
  Population Fragmented Nuclei (%): 24%
  Population Healthy Nuclei (%): 50%
  Population Hoechst High Intensity Objects (%): 13%
  Population Membrane Permeable-Phenotype (%): 55%
  Population Mitochondria Different-Phenotype (%): 55%
  Population Mitotic Cells (%): 7%
  Population Normal (%): 86%
  Population Pyknosed Nuclei (%): 24%
  Population Tubulin-Different-Phenotype (%): 58%
  Total Cell Count: 66
